# Source: ChEMBL document CHEMBL3632581, “Dimers of Melampomagnolide B Exhibit Potent Anticancer Activity against Hematological and Solid Tumor Cells” (J Med Chem, 2015)
# pEC50: −log10 of the molar value.
# How the values were obtained:
# [1] = test system: NCI-H23; experiment: Cytotoxicity against human NCI-H23 cells after 48 hrs by SRB assay; format: functional; settings: NCI-H23, 48 h
# Summary of the method: (§1)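 NCI-60 five-dose screen at 10−8 to 10−4 M. Cells were plated at 5,000–40,000/well in RPMI 1640 with 5% FBS and 2 mM L-glutamine, then preincubated 24 h, and time-zero plates were TCA-fixed. Compound was added from DMSO stocks and exposed 48 h at 37 °C. Cells were TCA-fixed, SRB-stained, and read at 515 nm. LC50 is the concentration halving the cell population through cell death.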
# [2] = test system: T47D; experiment: Cytotoxicity against human T47D cells after 48 hrs by SRB assay; format: functional
# Summary of the method: (§2)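 NCI-60 screen: cells grown in RPMI 1640 with 5% FBS and 2 mM L-glutamine, plated at 5,000–40,000 cells/well by doubling time, and preincubated 24 h at 37 °C before drug. Drug was diluted from DMSO stock and given at five concentrations, 10−4 to 10−8 M, for 48 h. Cells fixed with cold TCA, SRB stained, OD read at 515 nm against time-zero and vehicle plates. LC50 taken as the concentration that halves cell population through cell death.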
# [3] = test system: CCRF-CEM; experiment: Cytotoxicity against human CCRF-CEM cells after 48 hrs by SRB assay; format: functional; summary of the method: as §1
# [4] = test system: KM12; experiment: Cytotoxicity against human KM12 cells after 48 hrs by SRB assay; format: functional; settings: KM12, 48 h; summary of the method: as §1
# [5] = Antileukemic activity against human M9-ENL1 cells after 24 hrs by annexin V/7-AAD staining-based flow cytometric analysis; format: functional, cell-based
# Summary of the method: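 M9-ENL1 cells in alpha-MEM with 5% human plasma, 20% FBS, SCF, IL-3, IL-7 and FLT3. Drug came from a DMSO stock diluted in PBS (≤0.5% DMSO final), for 24 h over 0.5-10 μM. Cells negative for both annexin V and 7-AAD were taken as non-apoptotic and normalized to vehicle. EC50 read from dose-response curves, triplicate.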
# [6] = test system: MDA-MB-231; experiment: Cytotoxicity against human MDA-MB-231 cells after 48 hrs by SRB assay; format: functional; settings: MDA-MB-231, 48 h; summary of the method: as §1
# [7] = test system: UACC-62; experiment: Cytotoxicity against human UACC62 cells after 48 hrs by SRB assay; format: functional; settings: UACC-62, 48 h; summary of the method: as §2
# [8] = test system: HL-60(TB); experiment: Cytotoxicity against human HL-60(TB) cells after 48 hrs by SRB assay; format: functional; settings: HL-60, 48 h; summary of the method: as §1
# [9] = test system: SW-620; experiment: Cytotoxicity against human SW620 cells after 48 hrs by SRB assay; format: functional; settings: SW-620, 48 h; summary of the method: as §2
# [10] = test system: RPMI-8226; experiment: Cytotoxicity against human RPMI8226 cells after 48 hrs by SRB assay; format: functional; settings: RPMI-8226, 48 h; summary of the method: as §1
# [11] = test system: RXF 393; experiment: Cytotoxicity against human RXF393 cells after 48 hrs by SRB assay; format: functional; settings: RXF 393, 48 h; summary of the method: as §1
# [12] = test system: SNB-75; experiment: Cytotoxicity against human SNB75 cells after 48 hrs by SRB assay; format: functional; settings: SNB-75, 48 h; summary of the method: as §1
# [13] = test system: MDA-MB-468; experiment: Cytotoxicity against human MDA-MB-468 cells after 48 hrs by SRB assay; format: functional; settings: MDA-MB-468, 48 h; summary of the method: as §1
# [14] = test system: NCI-H522; experiment: Cytotoxicity against human NCI-H522 cells after 48 hrs by SRB assay; format: functional; settings: NCI-H522, 48 h; summary of the method: as §1
# [15] = Antileukemic activity against human AML02 cells after 24 hrs by annexin V/7-AAD staining-based flow cytometric analysis; format: functional, cell-based
# Summary of the method: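 Primary AML specimens from consenting donors, isolated by Ficoll-Paque gradient and sometimes cryopreserved. Cells were held 1 h in serum-free IMDM with 20% BIT 9500, LDL and β-mercaptoethanol before drug (DMSO stock diluted in PBS, ≤0.5% DMSO final). Exposure was 24 h over 0.5-10 μM. Annexin V/7-AAD double-negative cells, normalized to vehicle, gave the EC50. Run in triplicate.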
# [16] = test system: OVCAR-4; experiment: Cytotoxicity against human OVCAR4 cells after 48 hrs by SRB assay; format: functional; settings: OVCAR-4, 48 h; summary of the method: as §1
# [17] = test system: HOP-62; experiment: Cytotoxicity against human HOP62 cells after 48 hrs by SRB assay; format: functional; settings: HOP-62, 48 h; summary of the method: as §1
# [18] = test system: CAKI-1; experiment: Cytotoxicity against human Caki1 cells after 48 hrs by SRB assay; format: functional; settings: CAKI-1, 48 h; summary of the method: as §1
# [19] = test system: MOLT-4; experiment: Cytotoxicity against human MOLT4 cells after 48 hrs by SRB assay; format: functional; settings: MOLT-4, 48 h; summary of the method: as §1
# [20] = test system: BT-549; experiment: Cytotoxicity against human BT549 cells after 48 hrs by SRB assay; format: functional; settings: BT-549, 48 h; summary of the method: as §1
# [21] = test system: M14; experiment: Cytotoxicity against human M14 cells after 48 hrs by SRB assay; format: functional; settings: M14, 48 h; summary of the method: as §1
# [22] = test system: SF-539; experiment: Cytotoxicity against human SF539 cells after 48 hrs by SRB assay; format: functional; settings: SF-539, 48 h; summary of the method: as §1
# [23] = test system: SK-MEL-5; experiment: Cytotoxicity against human SK-MEL-5 cells after 48 hrs by SRB assay; format: functional; settings: SK-MEL-5, 48 h; summary of the method: as §1
# [24] = test system: OVCAR-3; experiment: Cytotoxicity against human OVCAR3 cells after 48 hrs by SRB assay; format: functional; settings: OVCAR-3, 48 h; summary of the method: as §1
# [25] = test system: A498; experiment: Cytotoxicity against human A498 cells after 48 hrs by SRB assay; format: functional; settings: A498, 48 h; summary of the method: as §1
# [26] = test system: SF-268; experiment: Cytotoxicity against human SF268 cells after 48 hrs by SRB assay; format: functional; settings: SF-268, 48 h; summary of the method: as §1
# [27] = test system: PC-3; experiment: Cytotoxicity against human PC3 cells after 48 hrs by SRB assay; format: functional; settings: PC-3, 48 h; summary of the method: as §1
# [28] = test system: SF-295; experiment: Cytotoxicity against human SF295 cells after 48 hrs by SRB assay; format: functional; settings: SF-295, 48 h; summary of the method: as §1
# [29] = test system: MDA-MB-435; experiment: Cytotoxicity against human MDA-MB-435 cells after 48 hrs by SRB assay; format: functional; settings: MDA-MB-435, 48 h; summary of the method: as §1
# [30] = test system: LOX IMVI; experiment: Cytotoxicity against human LOXIMVI cells after 48 hrs by SRB assay; format: functional; summary of the method: as §1
# [31] = test system: U-251; experiment: Cytotoxicity against human U251 cells after 48 hrs by SRB assay; format: functional; settings: U-251, 48 h; summary of the method: as §2
# [32] = Cytotoxicity against human EKVX cells after 48 hrs by SRB assay; format: functional; summary of the method: as §1
# [33] = read-out: LC50 (the source's name)
structure (smiles),measurement,setting,value
C=C1C(=O)O[C@H]2[C@H]1CC/C(COC(=O)NCCCCCCCCNC(=O)OC/C1=C/CC[C@@]3(C)O[C@H]3[C@H]3OC(=O)C(=C)[C@@H]3CC1)=C\CC[C@@]1(C)O[C@@H]21,GI50,[1],0.48 µM
same,CC50,[1]; [33],4.86 µM
same,GI50,[2],0.32 µM
same,CC50,[2]; [33],> 100 µM
same,GI50,[3],0.25 µM
same,CC50,[3]; [33],> 100 µM
same,GI50,[4],1.29 µM
same,CC50,[4]; [33],7.49 µM
same,pEC50,[5],5.70
same,GI50,[6],0.2 µM
same,LC50,[6],1.24 µM
same,GI50,[7],0.19 µM
same,CC50,[7]; [33],1.72 µM
same,GI50,[8],0.26 µM
same,CC50,[8]; [33],> 100 µM
same,GI50,[9],0.23 µM
same,CC50,[9]; [33],3.37 µM
same,GI50,[10],0.25 µM
same,CC50,[10]; [33],> 100 µM
same,GI50,[11],0.16 µM
same,CC50,[11]; [33],0.64 µM
same,GI50,[12],1.25 µM
same,CC50,[12]; [33],9.84 µM
same,GI50,[13],0.19 µM
same,LC50,[13],1.5 µM
same,GI50,[14],0.18 µM
same,CC50,[14]; [33],0.89 µM
same,pEC50,[15],5.92
same,GI50,[16],0.52 µM
same,CC50,[16]; [33],4.63 µM
same,GI50,[17],1.53 µM
same,CC50,[17]; [33],7.95 µM
same,GI50,[18],0.65 µM
same,CC50,[18]; [33],4.79 µM
same,GI50,[19],0.33 µM
same,CC50,[19]; [33],> 100 µM
same,GI50,[20],0.25 µM
same,LC50,[20],3.57 µM
same,GI50,[21],0.27 µM
same,CC50,[21]; [33],4.53 µM
same,GI50,[22],0.23 µM
same,CC50,[22]; [33],2.26 µM
same,GI50,[23],1.21 µM
same,CC50,[23]; [33],5.53 µM
same,GI50,[24],0.33 µM
same,CC50,[24]; [33],3.32 µM
same,GI50,[25],1.69 µM
same,CC50,[25]; [33],5.83 µM
same,GI50,[26],0.99 µM
same,CC50,[26]; [33],7.24 µM
same,GI50,[27],0.38 µM
same,LC50 (concentration killing half the cell population),[27],5.2 µM
same,GI50,[28],1.95 µM
same,CC50,[28]; [33],16.2 µM
same,GI50,[29],0.24 µM
same,CC50,[29]; [33],3.74 µM
same,GI50,[30],0.17 µM
same,CC50,[30]; [33],0.76 µM
same,GI50,[31],0.57 µM
same,CC50,[31]; [33],5.13 µM
same,GI50,[32],1.19 µM
same,CC50,[32]; [33],4.99 µM
